Results gathered from unrelated publications.
Target: Calcium-dependent protein kinase 1 (CDPK1, Plasmodium falciparum, UniProt P62344)

SMILES	test	conditions	endpoint	result
C=CC(=O)N1CCC(C(=O)NCC(=O)N2CCN(c3nc(-c4cnc(N)nc4C(F)F)nc(N4CCOCC4)n3)CC2)CC1	binding, competition with immobilised ligand	1 µM	remaining binding	81%
CNC(=O)[C@@H]1CC[C@@H](n2c(-c3ccc4cnccc4c3)nc3ccc(C(=O)NCc4cccc(C(N)=O)c4)cc32)C1	binding, competition with immobilised ligand	1 µM	remaining binding	99%
N[C@@H]1CCN(c2nccc(-c3cnn4ncccc34)n2)C1	binding	1 µM	remaining binding	91%
c1cncc(-c2cccc(Nc3nccc(NC4CCCCC4)n3)c2)c1	binding, competition with immobilised ligand	10 µM	remaining binding	24%
COc1cnc(Nc2cccc(S(N)(=O)=O)c2)nc1N1CCN(c2ccccc2)CC1	binding, competition with immobilised ligand	1 µM	remaining binding	86%
Cc1ccc(C(=O)Nc2ccc(CN3CCN(C)CC3)c(C(F)(F)F)c2)cc1C#Cc1cnc2cccnn12	enzyme activity, inhibitor	23.5 nM	remaining activity	16%
C[C@@H]1CCN(c2nccc(-c3cnn4ncccc34)n2)C1	binding	1 µM	remaining binding	85%
Nc1ncnc2occ(-c3ccc(NC(=O)Nc4cc(C(F)(F)F)ccc4F)cc3)c12	cell-free assay, inhibitor	20 µM	remaining signal	1.2%
O=C(Nc1c[nH]nc1C(=O)NC1CCNCC1)c1cc(F)cc(F)c1	binding, competition with immobilised ligand	1 µM	remaining binding	89%
FC(F)(F)Oc1cccc(-c2cnc3ccc(-c4ccncc4)nn23)c1	binding, competition with immobilised ligand	5 µM	remaining binding	4.5%
Nc1ncc2c(n1)-c1c([nH]c3ccc(C#CC4CC4)cc13)CCCC2	binding, competition with immobilised ligand	1 µM	remaining binding	79%
O=C(NCC1CCOCC1)c1n[nH]cc1NC(=O)c1c(F)cccc1F	binding, competition with immobilised ligand	1 µM	remaining binding	83%
CCN1CCN(Cc2ccc(C(=O)Nc3ccc(C)c(Oc4ccc5c(c4)CC(=O)N5)c3)cc2C(F)(F)F)CC1	binding, competition with immobilised ligand	1 µM	remaining binding	68%
COc1ccnn2ncc(-c3ccnc(N(C)C)n3)c12	binding	1 µM	remaining binding	81%
Cc1nn(C)cc1-c1nc2c(N3CCN(Cc4ccc(Cl)cc4)CC3)c(Cl)cnc2[nH]1	binding, competition with immobilised ligand	1 µM	remaining binding	100%
